Assay [1] has as its target T1, GABA-A receptor; alpha-1/beta-3/gamma-2 (Homo sapiens, UniProt P14867+P18507+P28472).
T1 sequence (P14867 whole entry): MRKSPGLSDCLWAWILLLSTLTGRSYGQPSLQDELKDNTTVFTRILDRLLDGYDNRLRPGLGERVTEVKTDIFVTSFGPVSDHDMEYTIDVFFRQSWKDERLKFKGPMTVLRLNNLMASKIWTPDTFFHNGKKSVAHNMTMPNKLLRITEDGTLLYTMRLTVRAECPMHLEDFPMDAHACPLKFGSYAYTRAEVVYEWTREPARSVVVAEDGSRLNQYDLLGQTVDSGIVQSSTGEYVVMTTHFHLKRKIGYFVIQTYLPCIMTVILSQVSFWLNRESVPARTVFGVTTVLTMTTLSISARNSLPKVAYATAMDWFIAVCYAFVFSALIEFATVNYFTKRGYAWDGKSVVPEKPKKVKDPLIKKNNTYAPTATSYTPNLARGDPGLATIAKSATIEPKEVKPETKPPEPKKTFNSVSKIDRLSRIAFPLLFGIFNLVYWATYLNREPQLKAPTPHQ
T1 sequence (P18507 whole entry): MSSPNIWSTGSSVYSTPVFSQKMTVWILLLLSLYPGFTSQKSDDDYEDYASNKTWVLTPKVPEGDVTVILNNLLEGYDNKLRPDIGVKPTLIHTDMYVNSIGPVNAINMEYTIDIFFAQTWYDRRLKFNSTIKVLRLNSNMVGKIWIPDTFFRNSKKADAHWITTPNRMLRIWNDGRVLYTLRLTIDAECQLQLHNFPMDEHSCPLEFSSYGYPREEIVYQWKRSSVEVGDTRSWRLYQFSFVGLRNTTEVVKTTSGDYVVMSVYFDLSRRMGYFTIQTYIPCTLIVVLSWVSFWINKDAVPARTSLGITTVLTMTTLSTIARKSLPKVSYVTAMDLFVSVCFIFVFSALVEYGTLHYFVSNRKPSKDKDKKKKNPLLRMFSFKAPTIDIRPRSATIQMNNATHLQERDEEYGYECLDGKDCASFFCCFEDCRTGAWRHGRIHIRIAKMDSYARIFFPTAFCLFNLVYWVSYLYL
T1 sequence (P28472 whole entry): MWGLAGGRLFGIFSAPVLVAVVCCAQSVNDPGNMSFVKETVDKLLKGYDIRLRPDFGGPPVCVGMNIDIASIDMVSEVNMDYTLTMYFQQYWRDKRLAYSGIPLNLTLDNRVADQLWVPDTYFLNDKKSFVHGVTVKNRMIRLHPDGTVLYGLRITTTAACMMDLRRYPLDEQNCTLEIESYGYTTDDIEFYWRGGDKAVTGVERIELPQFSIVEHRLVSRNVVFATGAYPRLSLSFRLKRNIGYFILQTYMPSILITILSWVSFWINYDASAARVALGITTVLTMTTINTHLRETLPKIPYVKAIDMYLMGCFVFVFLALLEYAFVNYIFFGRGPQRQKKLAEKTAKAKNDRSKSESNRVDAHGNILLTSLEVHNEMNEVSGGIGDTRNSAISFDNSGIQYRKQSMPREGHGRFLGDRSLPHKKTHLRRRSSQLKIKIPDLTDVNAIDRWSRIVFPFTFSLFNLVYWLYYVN
Nature of the assay: Binding affinity towards human alpha-1-beta-3-gamma-2 GABA-A receptor using [3H]Ro-151788 expressed in L(tk-) cells. The class given is cell-based.

Assay [2] concerns the target T2, GABA-A receptor; alpha-3/beta-3/gamma-2 (Homo sapiens, UniProt P18507+P28472+P34903).
T2 sequence (P18507 whole entry): T1 sequence (P18507 whole entry)
T2 sequence (P28472 whole entry): T1 sequence (P28472 whole entry)
T2 sequence (P34903 whole entry): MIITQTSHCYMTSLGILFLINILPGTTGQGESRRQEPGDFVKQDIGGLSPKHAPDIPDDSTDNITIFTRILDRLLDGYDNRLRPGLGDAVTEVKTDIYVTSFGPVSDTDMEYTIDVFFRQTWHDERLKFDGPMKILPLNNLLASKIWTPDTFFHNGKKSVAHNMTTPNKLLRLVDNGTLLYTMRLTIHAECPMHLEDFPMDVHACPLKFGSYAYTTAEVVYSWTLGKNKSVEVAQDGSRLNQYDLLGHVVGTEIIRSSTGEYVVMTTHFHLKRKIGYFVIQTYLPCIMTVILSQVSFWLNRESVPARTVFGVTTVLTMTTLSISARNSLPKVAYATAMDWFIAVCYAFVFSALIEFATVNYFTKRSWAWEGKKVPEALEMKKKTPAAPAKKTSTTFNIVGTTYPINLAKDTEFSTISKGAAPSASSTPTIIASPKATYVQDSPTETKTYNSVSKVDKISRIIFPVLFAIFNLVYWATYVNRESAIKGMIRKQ
Nature of the assay: Binding affinity towards human gamma-aminobutyric-acid A receptor alpha-3-beta-3-gamma-2 using [3H]Ro-151788 expressed in L(tk-) cells. It is filed as cell-based.

In assay [3] the target is T3, GABA-A receptor; alpha-5/beta-3/gamma-2 (Homo sapiens, UniProt P18507+P28472+P31644).
T3 sequence (P18507 whole entry): T1 sequence (P18507 whole entry)
T3 sequence (P28472 whole entry): T1 sequence (P28472 whole entry)
T3 sequence (P31644 whole entry): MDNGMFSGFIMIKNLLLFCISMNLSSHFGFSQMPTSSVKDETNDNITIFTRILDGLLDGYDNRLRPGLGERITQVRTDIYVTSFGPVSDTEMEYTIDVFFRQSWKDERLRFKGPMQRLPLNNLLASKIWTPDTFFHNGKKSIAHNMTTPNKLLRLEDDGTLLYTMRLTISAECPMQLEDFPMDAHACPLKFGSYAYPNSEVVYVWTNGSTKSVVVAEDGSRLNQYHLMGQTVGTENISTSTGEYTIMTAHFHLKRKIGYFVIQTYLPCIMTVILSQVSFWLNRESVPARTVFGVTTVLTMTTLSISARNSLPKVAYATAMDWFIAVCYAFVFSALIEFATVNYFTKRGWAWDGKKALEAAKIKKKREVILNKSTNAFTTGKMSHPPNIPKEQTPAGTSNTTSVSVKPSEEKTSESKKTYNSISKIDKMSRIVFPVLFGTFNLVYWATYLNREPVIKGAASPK
The assay is described as follows: Binding affinity towards human alpha-5-beta-3-gamma-2 GABA-A receptor using [3H]Ro-151788 expressed in L(tk-) cells. The class given is cell-based.

Assay [4] addresses T4, GABA-A receptor; alpha-2/beta-3/gamma-2 (Homo sapiens, UniProt P18507+P28472+P47869).
T4 sequence (P18507 whole entry): T1 sequence (P18507 whole entry)
T4 sequence (P28472 whole entry): T1 sequence (P28472 whole entry)
T4 sequence (P47869 whole entry): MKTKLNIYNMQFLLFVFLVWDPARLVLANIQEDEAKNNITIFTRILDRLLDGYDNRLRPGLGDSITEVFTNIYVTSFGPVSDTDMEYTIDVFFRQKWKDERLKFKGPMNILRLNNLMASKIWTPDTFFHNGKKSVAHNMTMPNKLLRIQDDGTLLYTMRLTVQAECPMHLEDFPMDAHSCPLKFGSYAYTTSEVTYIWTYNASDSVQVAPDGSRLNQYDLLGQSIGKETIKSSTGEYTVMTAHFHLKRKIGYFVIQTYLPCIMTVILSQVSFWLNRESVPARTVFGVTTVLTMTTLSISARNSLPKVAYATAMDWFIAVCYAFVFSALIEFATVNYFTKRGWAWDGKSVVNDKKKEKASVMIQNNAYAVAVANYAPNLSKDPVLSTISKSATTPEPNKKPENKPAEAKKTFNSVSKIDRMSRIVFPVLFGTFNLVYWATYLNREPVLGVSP
The assay is described as follows: Binding affinity towards human gamma-aminobutyric-acid A receptor alpha-2-beta-3-gamma-2 using [3H]Ro-151788 expressed in L(tk-) cells. It is filed as cell-based.

Assay [5] concerns the target GABA-A receptor; alpha-5/beta-3/gamma-2 (Homo sapiens) (UniProt P18507+P28472+P31644). The assay is described as follows: Percent change in electrophysiological response in Xenopus oocytes expressing Alpha-5-beta-3-gamma-2 GABA-A receptor. It is filed as functional, cell-based. As to conditions: Oocyte. Put shortly:
(§1)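 Two-electrode voltage clamp on Xenopus oocytes injected with human GABA-A subunit cDNAs, 24-72 h expression, perfused with modified Barth's medium at pH 7.5, clamped between -40 and -70 mV. The GABA EC20 was titrated against a 3 mM GABA maximum. […] Result is % change of control current, mean ± SE of ≥4 oocytes.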

Assay [6] addresses GABA-A receptor; alpha-3/beta-3/gamma-2 (Homo sapiens) (UniProt P18507+P28472+P34903). The assay is described as follows: Percent change in electrophysiological response in Xenopus oocytes expressing Alpha3-beta3-gamma2 GABA-A receptor. The class given is functional, cell-based. Particulars: Oocyte. Put shortly:
as §1

This is an account of results in ChEMBL document CHEMBL1148356, “Synthesis and biological evaluation of 3-heterocyclyl-7,8,9,10-tetrahydro-(7,10-ethano)-1,2,4-triazolo[3,4-a]phthalazines and analogues as subtype-selective inverse agonists for the GABA(A)alpha5 benzodiazepine binding site” (J Med Chem, 2004).

One may read the Ki as the dissociation constant of the complex between target and ligand, obtained from inhibition or displacement. Higher therefore signals a looser hold on the target. `Cc1cccc(COc2nn3c(-c4nc(-c5ccccc5)no4)nnc3c3c2C2CCC3CC2)n1`: the Ki in assay [1] is more than 1000 nM; in assay [2], 227 nM; in assay [3], 19.2 nM; in assay [4], 203 nM.

Consider `Cc1noc(-c2nnc3c4c(c(OCc5ncc[nH]5)nn23)C2CCC4CC2)n1`, for which the Ki in assay [1] was found to be 159 nM; in assay [2] it was 19.4 nM; in assay [3] it was 3.8 nM; in assay [4], 35.9 nM. The Efficacy in assay [5] is -26%.

Consider `Cc1cccc(COc2nn3c(-c4cccs4)nnc3c3c2C2CCC3CC2)n1`, for which the Ki stood at 115 nM in assay [1], 22 nM in assay [2], 4 nM in assay [3] and 66 nM in assay [4].

Consider `CCc1noc(-c2nnc3c4c(c(OCc5cccc(C)n5)nn23)C2CCC4CC2)n1`, for which the inhibitory constant (Ki) worked out at 171 nM in assay [1], 21 nM in assay [2], 3.5 nM in assay [3] and 34 nM in assay [4].

`Cc1noc(-c2nnc3c4c(c(OCc5cccnc5)nn23)C2CCC4CC2)n1`: the inhibitory constant (Ki) stood at 26.8 nM in assay [1], 4.2 nM in assay [2], 0.93 nM in assay [3] and 5.7 nM in assay [4].

With `Cc1cccc(COc2nn3c(-c4ccccn4)nnc3c3c2C2CCC3CC2)n1`, the inhibition constant Ki in assay [1] worked out at 518 nM; in assay [2], 104 nM; in assay [3], 15.3 nM; in assay [4] it was 227 nM.

Take `Cc1cccc(COc2nn3c(-c4ncn(C)n4)nnc3c3c2C2CCC3CC2)n1`: the inhibitory constant (Ki) in assay [1] is more than 1000 nM; in assay [2] it was more than 1000 nM; in assay [3] it was 214 nM; in assay [4] it was more than 1000 nM.

Take `Cc1cccc(COc2nn3c(-c4ccco4)nnc3c3c2C2CCC3CC2)n1`: the Ki is 1000 nM in assay [1], 116 nM in assay [2], 13 nM in assay [3] and 275 nM in assay [4].

As to `Cc1nc(-c2nnc3c4c(c(OCc5cccc[n+]5[O-])nn23)C2CCC4CC2)[o+][n-]1`, the Ki in assay [1] came to 74.3 nM; in assay [2], 14.7 nM; in assay [3], 3.9 nM; in assay [4], 15.4 nM.

Consider `Cc1cccc(COc2nn3c(-c4cc(C)on4)nnc3c3c2C2CCC3C2)n1` (centres undefined), for which the Ki was 147 nM in assay [1], 33.5 nM in assay [2], 8.9 nM in assay [3] and 38.4 nM in assay [4]. Besides, the Efficacy in assay [5] is -24%; in assay [6] it was 11%.

Turning to `Cc1cccc(COc2nn3c(-c4coc(C)n4)nnc3c3c2C2CCC3CC2)n1`, the Ki in assay [1] was 280 nM; in assay [2] it was 46 nM; in assay [3] it was 6.8 nM; in assay [4], 57 nM.

As for `Cc1noc(-c2nnc3c4c(c(OCc5ccccc5C#N)nn23)C2CCC4CC2)n1`, the Ki in assay [1] came out at 17.5 nM; in assay [2], 1.7 nM; in assay [3] it was 0.44 nM; in assay [4] it was 2.9 nM. In addition, in assay [5], the Efficacy is -45%.

As for `Cc1noc(-c2nnc3c4c(c(OCc5ccccn5)nn23)C2CCC4CC2)n1`, the inhibition constant Ki in assay [1] amounted to 28.2 nM; in assay [2], 3.9 nM; in assay [3] it was 0.77 nM; in assay [4], 8.5 nM. In addition, the Efficacy in assay [5] was -38%.

On to `Cc1cccc(COc2nn3c(-c4csc(C)n4)nnc3c3c2C2CCC3CC2)n1`, for which the Ki in assay [1] was more than 1000 nM; in assay [2] it was more than 1000 nM; in assay [3] it was 58 nM; in assay [4] it was more than 1000 nM.

In the case of `Cc1cccc(COc2nn3c(-c4nc(-c5ccncc5)no4)nnc3c3c2C2CCC3CC2)n1`, the Ki in assay [1] is more than 1000 nM; in assay [2], 26.4 nM; in assay [3], 2.1 nM; in assay [4] it was 209 nM.

Regarding `Cc1cccc(COc2nn3c(-c4nc(C(C)C)no4)nnc3c3c2C2CCC3CC2)n1`, the Ki in assay [1] is more than 1000 nM; in assay [2] it was 83.9 nM; in assay [3] it was 6.5 nM; in assay [4] it was 68.4 nM.

For the compound `Cc1cccc(COc2nn3c(-c4ncnn4C)nnc3c3c2C2CCC3CC2)n1`, the inhibitory constant (Ki) in assay [1] was more than 1000 nM; in assay [2], more than 1000 nM; in assay [3], 253 nM; in assay [4], more than 1000 nM.

As for `Cc1cc(-c2nnc3c4c(c(OCc5ccccn5)nn23)C2CCC4C2)no1` (centres undefined), the Ki in assay [1] was determined as 57.7 nM; in assay [2] it was 17.6 nM; in assay [3], 5.5 nM; in assay [4], 19.7 nM. Moreover, the Efficacy in assay [5] is -13%; in assay [6], 0.6%.

For `Cc1cccc(COc2nn3c(-c4nc(-c5cccnc5)no4)nnc3c3c2C2CCC3CC2)n1`, the inhibitory constant (Ki) was more than 1000 nM in assay [1], 69.6 nM in assay [2], 3.3 nM in assay [3] and 166 nM in assay [4].

As to `Cc1cccc(COc2nn3c(-c4ccsc4)nnc3c3c2C2CCC3CC2)n1`, in assay [5], the Efficacy was determined as 7%.
